# Legend:
# Klebsiella pneumoniae [1] = assay: Antibacterial activity against ESBL positive Klebsiella pneumoniae ATCC 700603 after 24 hrs by resazurin dye based microdilution assay; type: functional; settings: Klebsiella pneumoniae, 700603, 24 h
# Procedure, shortened: (§1)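 MIC taken as the lowest concentration giving visible inhibition and/or by resazurin (1 mg/mL). Gentamicin was the control. Run in duplicate, repeated at least three times.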
# Klebsiella pneumoniae [2] = assay: Antibacterial activity against carbapenemase positive Klebsiella pneumoniae BAA 1705 after 24 hrs by resazurin dye based microdilution assay; type: functional; settings: BAA 1705, 24 h; procedure, shortened: as §1
# Leishmania panamensis = assay: Antileshmanial activity against EpiR/GFP fused Leishmania panamensis MHOM/CO/87/UA140 intracellular amastigotes infected in human […] cells after 72 hrs by flow cytometric method; type: functional, cell-based; settings: MHOM/CO/87/UA140, 72 h
# Procedure, shortened: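 PMA-treated U-937 cells (3 × 10^5 cells/mL) infected with stationary-phase GFP L. panamensis promastigotes (15:1), 3 h at 34 °C, then washed. After 24 h, compounds added at 50, 12.5, 3.125 and 0.78 µg/mL for 72 h at 37 °C. EC50 by Probit; triplicate, two experiments.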
# Candida albicans [3] = assay: Antifungal activity against Candida albicans ATCC 10231 incubated for 48 hrs under dark condition by broth microdilution method; type: functional; settings: ATCC 10231, 48 h
# Procedure, shortened: (§2)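 CLSI M27-A3 broth microdilution in RPMI-1640, DMSO ≤1%, compounds at 250-0.98 µg/mL final. Inoculum 1-5 × 10^3 CFU/mL. Incubated 48 h at 30 °C in a moist dark chamber, read at OD405. MIC80 and MIC50 taken from % inhibition dose-response curves (mean ± SEM, triplicate). Amphotericin B was the positive control.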
# Cryptococcus neoformans [4] = assay: Antifungal activity against Cryptococcus neoformans ATCC 32264 incubated for 48 hrs under dark condition by broth microdilution method; type: functional; settings: ATCC 32264, 48 h; procedure, shortened: as §2
# Candida albicans [5] = assay: Growth inhibition of Candida albicans ATCC 10231 at 250 ug/ml incubated for 48 hrs under dark condition by broth microdilution method relative to control; type: functional; settings: ATCC 10231, 48 h, read-out: GI
# Procedure, shortened: (§3)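 CLSI M27-A3 broth microdilution in RPMI-1640, DMSO ≤1%. Inoculum 1-5 × 10^3 CFU/mL. Incubated 48 h at 30 °C, dark. % inhibition = 100 − (OD405 test − sterility control)/(OD405 growth control − sterility control), with growth and sterility control wells. Triplicate.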
# Candida albicans [6] = assay: Growth inhibition of Candida albicans ATCC 10231 at 125 ug/ml incubated for 48 hrs under dark condition by broth microdilution method relative to control; type: functional; settings: ATCC 10231, 48 h, read-out: GI; procedure, shortened: as §3
# Candida albicans [7] = assay: Growth inhibition of Candida albicans ATCC 10231 at 62.5 ug/ml incubated for 48 hrs under dark condition by broth microdilution method relative to control; type: functional; settings: ATCC 10231, 48 h, read-out: GI; procedure, shortened: as §3
# Candida albicans [8] = assay: Growth inhibition of Candida albicans ATCC 10231 at 31.25 ug/ml incubated for 48 hrs under dark condition by broth microdilution method relative to control; type: functional; settings: ATCC 10231, 48 h, read-out: GI; procedure, shortened: as §3
# Candida albicans [9] = assay: Growth inhibition of Candida albicans ATCC 10231 at 15.62 ug/ml incubated for 48 hrs under dark condition by broth microdilution method relative to control; type: functional; settings: ATCC 10231, 48 h, read-out: GI; procedure, shortened: as §3
# Candida albicans [10] = assay: Growth inhibition of Candida albicans ATCC 10231 at 7.8 ug/ml incubated for 48 hrs under dark condition by broth microdilution method relative to control; type: functional; settings: ATCC 10231, 48 h, read-out: GI; procedure, shortened: as §3
# Candida albicans [11] = assay: Growth inhibition of Candida albicans ATCC 10231 at 3.4 ug/ml incubated for 48 hrs under dark condition by broth microdilution method relative to control; type: functional; settings: ATCC 10231, 48 h, read-out: GI
# Cryptococcus neoformans [12] = assay: Growth inhibition of Cryptococcus neoformans ATCC 32264 at 250 ug/ml incubated for 48 hrs under dark condition by broth microdilution method relative to control; type: functional; settings: ATCC 32264, 48 h, read-out: GI; procedure, shortened: as §3
# Cryptococcus neoformans [13] = assay: Growth inhibition of Cryptococcus neoformans ATCC 32264 at 125 ug/ml incubated for 48 hrs under dark condition by broth microdilution method relative to control; type: functional; settings: ATCC 32264, 48 h, read-out: GI; procedure, shortened: as §3
# Cryptococcus neoformans [14] = assay: Growth inhibition of Cryptococcus neoformans ATCC 32264 at 62.5 ug/ml incubated for 48 hrs under dark condition by broth microdilution method relative to control; type: functional; settings: ATCC 32264, 48 h, read-out: GI; procedure, shortened: as §3
# Cryptococcus neoformans [15] = assay: Growth inhibition of Cryptococcus neoformans ATCC 32264 at 31.25 ug/ml incubated for 48 hrs under dark condition by broth microdilution method relative to control; type: functional; settings: ATCC 32264, 48 h, read-out: GI; procedure, shortened: as §3
# Cryptococcus neoformans [16] = assay: Growth inhibition of Cryptococcus neoformans ATCC 32264 at 15.62 ug/ml incubated for 48 hrs under dark condition by broth microdilution method relative to control; type: functional; settings: ATCC 32264, 48 h, read-out: GI; procedure, shortened: as §3
# Cryptococcus neoformans [17] = assay: Growth inhibition of Cryptococcus neoformans ATCC 32264 at 7.8 ug/ml incubated for 48 hrs under dark condition by broth microdilution method relative to control; type: functional; settings: ATCC 32264, 48 h, read-out: GI; procedure, shortened: as §3
# Cryptococcus neoformans [18] = assay: Growth inhibition of Cryptococcus neoformans ATCC 32264 at 3.4 ug/ml incubated for 48 hrs under dark condition by broth microdilution method relative to control; type: functional; settings: ATCC 32264, 48 h, read-out: GI
# Staphylococcus aureus [19] = assay: Antibacterial activity against methicillin-sensitive Staphylococcus aureus ATCC 25923 after 24 hrs by resazurin dye based microdilution assay; type: functional; settings: ATCC 25923, 24 h; procedure, shortened: as §1
# Staphylococcus aureus [20] = assay: Antibacterial activity against methicillin-resistant Staphylococcus aureus ATCC 43300 after 24 hrs by resazurin dye based microdilution assay; type: functional; settings: ATCC 43300, 24 h
# Procedure, shortened: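 Broth microdilution in Mueller Hinton broth, inoculum 5 × 10^5 – 8 × 10^5. Compound stocks diluted in MHB with 5% DMSO and 0.1% Tween 80. Incubation 24 h at 35-37 °C. MIC is the lowest concentration with visible growth inhibition and/or by resazurin (1 mg/mL) read-out. Gentamicin as control. Run in duplicate, replicated at least three times.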
# Staphylococcus aureus [21] = assay: Antibacterial activity against vancomycin-intermediate Staphylococcus aureus after 24 hrs by resazurin dye based microdilution assay; type: functional; procedure, shortened: as §1
# Escherichia coli = assay: Antibacterial activity against Escherichia coli ATCC 25922 after 24 hrs by resazurin dye based microdilution assay; type: functional; settings: ATCC 25922, 24 h; procedure, shortened: as §1
# Pseudomonas aeruginosa = assay: Antibacterial activity against Pseudomonas aeruginosa ATCC 27853 after 24 hrs by resazurin dye based microdilution assay; type: functional; settings: ATCC 27853, 24 h; procedure, shortened: as §1
# Neisseria gonorrhoeae = assay: Antibacterial activity against beta lactamase positive Neisseria gonorrhoeae ATCC 31426 by oxidase test; type: functional
# Procedure, shortened: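 Agar dilution MIC on GC agar with 1% isovitalex containing increasing compound concentrations. Plates inoculated with about 1×10^4 CFU (5 µL). MIC is the lowest concentration that inhibited growth, with growth confirmed by oxidase test. Run in duplicate, repeated at least three times.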
# Plasmodium falciparum = assay: Antiplasmodial activity against chloroquine-sensitive Plasmodium falciparum 3D7 assessed as reduction in parasitic LDH activity after 48 hrs by Malstat reagent based […] method; type: functional; settings: 3D7, 48 h
# Procedure, shortened: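 Unsynchronized P. falciparum 3D7 at 0.5% parasitemia and 1% hematocrit in RPMI with 3% Albumax II. Exposed to 100, 25, 6.25 and 1.56 µg/mL for 48 h at 37 °C under 90% N2/5% CO2/5% O2. After three freeze-thaw cycles, LDH measured with Malstat and NBT/PES, 1 h in the dark, read at 650 nm. IC50 by Probit; triplicate, ≥2 experiments.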
# U-937 = assay: Cytotoxicity against human U937 cells after 72 hrs by MTT assay; type: cell-based; settings: u-937, 72 h
# Procedure, shortened: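 Exponentially growing U-937 at 1 × 10^5 cells/mL in RPMI-1640 with 10% FBS were exposed to 200, 50, 12.5 and 3.125 µg/mL for 72 h at 37 °C, 5% CO2. MTT for 3 h, stopped with isopropanol/SDS, formazan read at 570 nm, blank-corrected. LC50 by Probit from % viability against untreated cells. Triplicate, at least two independent experiments.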
# Trypanosoma cruzi = assay: Antitrypanosomal activity against Trypanosoma cruzi Tulahuen intracellular amastigote harboring LacZ infected in human U937 cells after 72 hrs by CPRG/Nonidet reagent based spectrophotometric method; type: functional, cell-based; settings: U-937, 72 h
# Procedure, shortened: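 U-937 cells at 2.5 × 10^5 cells/mL in RPMI-1640 with 10% serum and 0.1 µg/mL PMA were infected with β-galactosidase-transfected Tulahuen epimastigotes at 5 parasites per cell. Infected cells were exposed to 50, 12.5, 3.125 and 0.78 µg/mL for 72 h. CPRG (100 uM) and 0.1% Nonidet P-40 were added for 3 h, read at 570 nm. EC50 by Probit. Triplicate, at least two experiments; benznidazole as reference.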
smiles,measurement,setting,value
CC(=O)N1N=C(c2ccc(C)cc2)CC1c1cccc(Nc2ccnc3cc(Cl)ccc23)c1 (stereo not given),MIC,Klebsiella pneumoniae [1],> 1000 µg/mL
same,MIC,Klebsiella pneumoniae [2],> 1000 µg/mL
same,EC50,Leishmania panamensis,1.55 µg/mL
same,MIC50,Candida albicans [3],250 µg/mL
same,MIC80,Candida albicans [3],≥ 250 µg/mL
same,MIC50,Cryptococcus neoformans [4],125 µg/mL
same,MIC80,Cryptococcus neoformans [4],250 µg/mL
same,inhibition of growth at 250 µg/mL,Candida albicans [5],67.8%
same,inhibition of growth at 125 µg/mL,Candida albicans [6],46.2%
same,inhibition of growth at 62.5 µg/mL,Candida albicans [7],35.9%
same,inhibition of growth at 31.25 µg/mL,Candida albicans [8],32.2%
same,inhibition of growth at 15.62 µg/mL,Candida albicans [9],31.4%
same,inhibition of growth at 7.8 µg/mL,Candida albicans [10],20.6%
same,inhibition of growth at 3.4 µg/mL,Candida albicans [11],15.9%
same,inhibition of growth at 250 µg/mL,Cryptococcus neoformans [12],100%
same,inhibition of growth at 125 µg/mL,Cryptococcus neoformans [13],54.7%
same,inhibition of growth at 62.5 µg/mL,Cryptococcus neoformans [14],42.9%
same,inhibition of growth at 31.25 µg/mL,Cryptococcus neoformans [15],33.7%
same,inhibition of growth at 15.62 µg/mL,Cryptococcus neoformans [16],29.6%
same,inhibition of growth at 7.8 µg/mL,Cryptococcus neoformans [17],29.2%
same,inhibition of growth at 3.4 µg/mL,Cryptococcus neoformans [18],13.2%
same,MIC,Staphylococcus aureus [19],> 1000 µg/mL
same,MIC,Staphylococcus aureus [20],> 1000 µg/mL
same,MIC,Staphylococcus aureus [21],> 1000 µg/mL
same,MIC,Escherichia coli,> 1000 µg/mL
same,MIC,Pseudomonas aeruginosa,> 1000 µg/mL
same,MIC,Neisseria gonorrhoeae,> 1000 µg/mL
same,EC50,Plasmodium falciparum,17.5 µg/mL
same,LC50,U-937,4.4 µg/mL
same,EC50,Trypanosoma cruzi,1.62 µg/mL
